What was measured:
Brassica juncea [1] = assay: Herbicidal activity against Brassica juncea assessed as growth inhibition at 150 g ai/ha applied as pre-emergence treatment 24 hr after weeds seeds sowing under green house conditions measured 15 days post compound treatment; format: functional; settings: read-out: GI
Method in brief: (§1)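 Pre-emergence spray applied 24 h after sowing weeds in pots in a greenhouse. Clay soil: pH 6.5, 1.6% organic matter, 37.3% clay, CEC 12.1 cmol/kg. Formulation: 100 g/L emulsified concentrate (DMF solvent, TW-80 emulsifier) diluted with water to 150 g ai/ha. Untreated and DMF-treated controls. Growth inhibition judged visually at 15 days: ++ >80%, + 50-80%, − <50%.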

Setaria viridis [2] = assay: Herbicidal activity against Setaria viridis (green foxtail) assessed as growth inhibition at 150 g ai/ha applied as pre-emergence treatment 24 hr after weeds seeds sowing under green house conditions measured 15 days post compound treatment; format: functional; settings: read-out: GI; method in brief: as §1
Echinochloa crus-galli [3] = assay: Herbicidal activity against Echinochloa crus-galli (barnyard grass) assessed as growth inhibition at 150 g ai/ha applied as pre-emergence treatment 24 hr after weeds seeds sowing under green house conditions measured 15 days post compound treatment; format: functional; settings: read-out: GI; method in brief: as §1
Setaria viridis [4] = assay: Herbicidal activity against Setaria viridis (green foxtail) assessed as growth inhibition at 150 g ai/ha applied as post-emergence treatment under green house conditions measured 15 days post compound treatment; format: functional; settings: 360 h, read-out: GI
Method in brief: (§2)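 Monocot weeds grown in pots in a greenhouse and sprayed post-emergence at the one-leaf stage. Clay soil: pH 6.5, 1.6% organic matter, 37.3% clay, CEC 12.1 cmol/kg. Formulation: 100 g/L emulsified concentrate (DMF, TW-80) diluted with water to 150 g ai/ha. Untreated and DMF controls included. Growth inhibition scored visually after 15 days: ++ >80%, + 50-80%, − <50%.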

[5] = target: T1, Acetolactate synthase, chloroplastic (Arabidopsis thaliana, UniProt P17597); assay: Inhibition of wild type Arabidopsis thaliana acetohydroxyacid synthase
T1 sequence (P17597 whole entry): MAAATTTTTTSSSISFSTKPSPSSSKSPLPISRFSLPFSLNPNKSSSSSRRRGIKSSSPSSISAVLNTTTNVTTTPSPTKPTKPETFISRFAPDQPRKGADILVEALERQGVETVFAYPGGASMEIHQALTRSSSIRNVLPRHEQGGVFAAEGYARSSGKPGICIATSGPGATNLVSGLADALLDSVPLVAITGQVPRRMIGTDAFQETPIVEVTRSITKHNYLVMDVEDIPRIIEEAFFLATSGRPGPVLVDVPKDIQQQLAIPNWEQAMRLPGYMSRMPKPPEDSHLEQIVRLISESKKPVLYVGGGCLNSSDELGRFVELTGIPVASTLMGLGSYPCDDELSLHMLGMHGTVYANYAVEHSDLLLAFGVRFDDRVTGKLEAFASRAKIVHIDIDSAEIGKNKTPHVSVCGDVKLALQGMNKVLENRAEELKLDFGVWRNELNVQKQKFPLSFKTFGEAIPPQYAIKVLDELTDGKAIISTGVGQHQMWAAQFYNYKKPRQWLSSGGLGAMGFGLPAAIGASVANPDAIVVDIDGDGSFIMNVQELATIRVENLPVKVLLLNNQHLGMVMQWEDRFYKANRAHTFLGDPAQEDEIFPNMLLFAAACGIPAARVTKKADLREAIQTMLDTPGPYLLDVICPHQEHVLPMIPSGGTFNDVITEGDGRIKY

Amaranthus retroflexus [6] = assay: Herbicidal activity against Amaranthus retroflexus assessed as growth inhibition at 150 g ai/ha applied as pre-emergence treatment 24 hr after weeds seeds sowing under green house conditions measured 15 days post compound treatment; format: functional; settings: read-out: GI; method in brief: as §1
Echinochloa crus-galli [7] = assay: Herbicidal activity against Echinochloa crus-galli (barnyard grass) assessed as growth inhibition at 150 g ai/ha applied as post-emergence treatment under green house conditions measured 15 days post compound treatment; format: functional; settings: 360 h, read-out: GI; method in brief: as §2
Chenopodium album [8] = assay: Herbicidal activity against Chenopodium album assessed as growth inhibition at 150 g ai/ha applied as post-emergence treatment under green house conditions measured 15 days post compound treatment; format: functional; settings: 360 h, read-out: GI
Method in brief: (§3)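 Post-emergence spray on pot-grown dicot weeds at the two-leaf stage in a greenhouse. Clay soil: pH 6.5, 1.6% organic matter, 37.3% clay, CEC 12.1 cmol/kg. Formulation: 100 g/L DMF/TW-80 emulsified concentrate, water-diluted to 150 g ai/ha. Untreated and DMF solvent controls. Visual inhibition rating at 15 days: ++ >80%, + 50-80%, − <50%.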

Digitaria sanguinalis [9] = assay: Herbicidal activity against Digitaria sanguinalis (hairy crabgrass) assessed as growth inhibition at 150 g ai/ha applied as post-emergence treatment under green house conditions measured 15 days post compound treatment; format: functional; settings: 360 h, read-out: GI; method in brief: as §2
Digitaria sanguinalis [10] = assay: Herbicidal activity against Digitaria sanguinalis (hairy crabgrass) assessed as growth inhibition at 150 g ai/ha applied as pre-emergence treatment 24 hr after weeds seeds sowing under green house conditions measured 15 days post compound treatment; format: functional; settings: read-out: GI; method in brief: as §1
Chenopodium album [11] = assay: Herbicidal activity against Chenopodium album assessed as growth inhibition at 150 g ai/ha applied as pre-emergence treatment 24 hr after weeds seeds sowing under green house conditions measured 15 days post compound treatment; format: functional; settings: read-out: GI; method in brief: as §1
Amaranthus retroflexus [12] = assay: Herbicidal activity against Amaranthus retroflexus assessed as growth inhibition at 150 g ai/ha applied as post-emergence treatment under green house conditions measured 15 days post compound treatment; format: functional; settings: 360 h, read-out: GI; method in brief: as §3
Brassica juncea [13] = assay: Herbicidal activity against Brassica juncea assessed as growth inhibition at 150 g ai/ha applied as post-emergence treatment under green house conditions measured 15 days post compound treatment; format: functional; settings: 360 h, read-out: GI; method in brief: as §3

Row | SMILES | Ki [5] [µM] | inhibition of growth at 150 g/ha (Brassica juncea [1]) [%] | inhibition of growth at 150 g/ha (Setaria viridis [2]) [%] | inhibition of growth at 150 g/ha (Echinochloa crus-galli [3]) [%] | inhibition of growth at 150 g/ha (Setaria viridis [4]) [%] | inhibition of growth at 150 g/ha (Amaranthus retroflexus [6]) [%] | inhibition of growth at 150 g/ha (Echinochloa crus-galli [7]) [%] | inhibition of growth at 150 g/ha (Chenopodium album [8]) [%] | inhibition of growth at 150 g/ha (Digitaria sanguinalis [9]) [%] | inhibition of growth at 150 g/ha (Digitaria sanguinalis [10]) [%] | inhibition of growth at 150 g/ha (Chenopodium album [11]) [%] | inhibition of growth at 150 g/ha (Amaranthus retroflexus [12]) [%] | inhibition of growth at 150 g/ha (Brassica juncea [13]) [%]
1 | CCc1ccc(C(=O)n2nc(C)c3cccc(Oc4nc(OC)cc(OC)n4)c3c2=O)cc1 | 710 | < 50 | < 50 | < 50 | 50 | < 50 | 50 | 50 | < 50 | < 50 | < 50 | > 80 | 50
2 | COc1cc(OC)nc(Oc2cccc3c(C)nn(CC(=O)OC(C)(C)C)c(=O)c23)n1 | 1560 | < 50 | < 50 | < 50 | < 50 | < 50 | < 50 | < 50 | < 50 | < 50 | < 50 | < 50 | < 50
3 | COc1cc(OC)nc(Oc2cccc3c(C)nn(CC4OCCO4)c(=O)c23)n1 | 778 | < 50 | < 50 | < 50 | > 80 | < 50 | 50 | 50 | 50 | < 50 | < 50 | > 80 | 50
4 | COc1cc(OC)nc(Oc2cccc3c(C)nn(Cc4ccc(C)cc4)c(=O)c23)n1 | 637 | < 50 | < 50 | < 50 | < 50 | < 50 | < 50 | < 50 | < 50 | < 50 | < 50 | < 50 | < 50

Further compounds by falling Ki [5], results first:

Row | Ki [5] [µM] | SMILES | inhibition of growth at 150 g/ha (Brassica juncea [1]) [%] | inhibition of growth at 150 g/ha (Setaria viridis [2]) [%] | inhibition of growth at 150 g/ha (Echinochloa crus-galli [3]) [%] | inhibition of growth at 150 g/ha (Setaria viridis [4]) [%] | inhibition of growth at 150 g/ha (Amaranthus retroflexus [6]) [%] | inhibition of growth at 150 g/ha (Echinochloa crus-galli [7]) [%] | inhibition of growth at 150 g/ha (Chenopodium album [8]) [%] | inhibition of growth at 150 g/ha (Digitaria sanguinalis [9]) [%] | inhibition of growth at 150 g/ha (Digitaria sanguinalis [10]) [%] | inhibition of growth at 150 g/ha (Chenopodium album [11]) [%] | inhibition of growth at 150 g/ha (Amaranthus retroflexus [12]) [%] | inhibition of growth at 150 g/ha (Brassica juncea [13]) [%]
5 | 1660 | CCCn1nc(C)c2cccc(Oc3nc(OC)cc(OC)n3)c2c1=O | < 50 | < 50 | < 50 | 50 | < 50 | 50 | 50 | 50 | < 50 | < 50 | > 80 | 50
6 | 310 | COc1cc(OC)nc(Oc2cccc3c(C)nn(Cc4ccc(Br)cc4)c(=O)c23)n1 | < 50 | < 50 | < 50 | < 50 | < 50 | < 50 | < 50 | < 50 | < 50 | < 50 | < 50 | < 50

— ChEMBL document CHEMBL3046448, “Design and syntheses of novel phthalazin-1(2H)-one derivatives as acetohydroxyacid synthase inhibitors” (J Agric Food Chem, 2006)
